The values that follow come from ChEMBL document CHEMBL4004837, “Synthesis and Characterization of Urofuranoic Acids: In Vivo Metabolism of 2-(2-Carboxyethyl)-4-methyl-5-propylfuran-3-carboxylic Acid (CMPF) and Effects on in Vitro Insulin Secretion” (J Med Chem, 2017).

Common to all, as to settings: in vivo
Series [1] concerns Liver. Description: Drug metabolism in CD1 mouse liver assessed as monoacylglycerol conjugate formation at 6 mg/kg, ip dosed once daily for 3 days followed by dosing of 1:1 mixtures of 2-(2-Carboxyethyl)-4-methyl-5-(1-propyl-1-13C)furan-3-carboxylic Acid and test compound on day 4 and 5 measured 1 hr post dose on day 5 by HPLC-MS analysis. It is filed as ADME, organism-based. The method, boiled down:
(§1)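 Mice received CMPF 6 mg/kg intraperitoneally for three days, then 1:1 labeled/unlabeled CMPF mixtures on days four and five. On day five they were euthanized 1 h post-dose, and plasma, adipose, muscle and liver were collected. Samples were analysed by HPLC-MS, with MS/MS of product ions. Metabolites were identified by the distinctive isotope patterns from the 1:1 label mixture.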

The nature of series [2]: Drug metabolism in CD1 mouse adipose assessed as diacylglycerol conjugate formation at 6 mg/kg, ip dosed once daily for 3 days followed by dosing of 1:1 mixtures of 2-(2-Carboxyethyl)-4-methyl-5-(1-propyl-1-13C)furan-3-carboxylic Acid and test compound on day 4 and 5 measured 1 hr post dose on day 5 by HPLC-MS analysis. It is filed as ADME, organism-based, Adipose tissue. The method, boiled down: as §1

The test system of series [3] is Liver. Description: Drug metabolism in CD1 mouse liver assessed as loss of C2 carboxyl during fragmentation at 6 mg/kg, ip dosed once daily for 3 days followed by dosing of 1:1 mixtures of 2-(2-Carboxyethyl)-4-methyl-5-(1-propyl-1-13C)furan-3-carboxylic Acid and test compound on day 4 and 5 measured 1 hr post dose on day 5 by HPLC-MS analysis. The class given is ADME, organism-based. The method, boiled down: as §1

Series [4] relates to Liver. Briefly: Drug metabolism in CD1 mouse liver assessed as glycerol conjugate formation at 6 mg/kg, ip dosed once daily for 3 days followed by dosing of 1:1 mixtures of 2-(2-(Carboxy-13C)ethyl)-4-methyl-5-propylfuran-3-carboxylic-2-13C Acid and test compound on day 4 and 5 measured 1 hr post dose on day 5 by HPLC-MS analysis. It is filed as ADME, organism-based. Summed up: as §1

`CCCc1oc(CCC(=O)O)c(C(=O)O)c1C`: the Drug metabolism result is recorded as “Metabolite_Notdetected” with Liver [1], “Metabolite_Notdetected” in series [2], “Metabolite_Detected” in the series on Liver [3] and “Metabolite_Notdetected” with Liver [4].
